Five molecules from PubChem BioAssay AID624204 (Sanford-Burnham Center for Chemical Genomics, 2012) can be followed below.

Molecules are shown by their SMILES. The campaign covered roughly 360,000 compounds. About 770 (0.21%) were called active.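 Rule for the calls: active = inhibition at least 30% at 10 µM, raw YFP signal under a set limit, fluorescence ratio 0.5 to 1.5; inactive = the rest.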 The entries come from a sample that favours actives as a whole.

Sentrin-specific protease 1 (Homo sapiens), sequence (Q9P0U3 419-644 limits assumed): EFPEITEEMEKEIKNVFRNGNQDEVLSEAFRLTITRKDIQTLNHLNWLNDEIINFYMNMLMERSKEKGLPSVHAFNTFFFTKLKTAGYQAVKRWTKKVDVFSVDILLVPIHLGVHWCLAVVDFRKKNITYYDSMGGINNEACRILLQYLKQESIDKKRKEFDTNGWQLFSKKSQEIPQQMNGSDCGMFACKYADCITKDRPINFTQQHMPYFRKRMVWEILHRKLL

This assay has as its target Sentrin-specific protease 1 (Homo sapiens) (UniProt Q9P0U3). Nature of the assay: human SENP1 catalytic domain inhibitors, primary screen, biochemical, FRET, uHTS (AID 624204).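 Note: 0% = enzyme with DMSO and 100% = no enzyme wells.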 Conditions: recombinant SENP1 catalytic domain, CyPet-SUMO1-YPet FRET cleavage; at 10 µM; stronger effect = higher value. Summed up:
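Controls: no-enzyme wells low, DMSO-plus-enzyme wells high control. Test system: human recombinant His6-tagged SENP1 catalytic domain enzyme. Reagent: SFCypet-SUMO1-SFYpet FRET protein substrate, 25 nM final. Doses: one dose per compound, 10 µM, 0.5% DMSO. Detection: FRET, CFP and YFP emission. Timing: 50 min reaction at room temperature.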
As a reminder, the inhibition is the change of the read-out against control, counted positive when it falls. For `O=C1N=c2ccccc2=C/C1=C\c1c(O)[nH]c(=S)[nH]c1=O`, the inhibition is -11.3% (inactive). With `COc1ccccc1N=Nc1c(O)[nH]c(=S)[nH]c1=O`, the inhibition was 48.9% (active). As to `CC(CC(C#N)(c1ccccc1)c1ccccc1)N1CCCCC1` (stereo not given), the inhibition was 1.04% (inactive). Next, `CCOCCc1c(O)[nH]c(=S)[nH]c1=O`: -0.672% (inactive). In the case of `CCCOC(=O)C1C2c3ccccc3C(c3ccccc32)C1C(=O)O` (stereo not given), the inhibition was -1.79% (inactive).
